Entries after “also recorded” stand apart in the source; their conditions may differ. Where a name gives a salt, the structure may show the parent alone. Read-outs that look alike come from different tables or passages of the source.
Tests used:
rabbit muscle GAPDH [1] = target: T1, rabbit muscle GAPDH (Oryctolagus cuniculus, UniProt P46406); test: In vitro inhibition of GAPDH; type: biochemical; conditions: for GAPDH inhibition (in words): incubation of GAPDH
rabbit muscle GAPDH [2] = target: T1, rabbit muscle GAPDH; test: Reversibility of GAPDH inhibition by DTT; type: biochemical; conditions: for GAPDH enzyme activity after treatment / GAPDH enzyme activity restored after DTT incubation: 1 μM compound, 60 min; for GAPDH enzyme activity restored after DTT incubation: then DTT
GAPDH = GAPDH (Oryctolagus cuniculus, UniProt P46406); test: High resolution LC-MS of structural modifications of GAPDH tryptic peptides; design: species or system rabbit; conditions: for Products, GAPDH tryptic peptide V232–R245 (Cys 244) / Products, GAPDH tryptic peptide I143–K159 (Cys 149, Cys 153): LC-MS after trypsin digest, 10 eq. where printed; for Product at Cys 281 of GAPDH (peptide G269–K306): mass spectrometric data extraction from reaction mixture
Outline: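 Rabbit muscle GAPDH was incubated with test compound (10 equiv), then trypsin-digested at 20:1 (w/w, monomer:trypsin), 37 °C, 12−16 h, in 50 mM Tris-HCl, and quenched by freezing at −20 °C. Positive-ion Orbitrap, resolution 60000; Cys-peptide modifications were assigned by m/z.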

AhpC C165S = AhpC C165S (Salmonella typhimurium, UniProt P0A251, C166S); conditions: LC-MS after Asp-N digest, 10 eq. where printed
[3] = cited from earlier work; for t1/2 of HNO release: neutral conditions
myofilament = conditions: sensitizing myofilament responsiveness to calcium; cited from earlier work
[4] = Stopped-flow UV-vis kinetic decomposition; type: physicochemical; conditions: compared with AS
STAT3 = conditions: similar to AS; cited from earlier work

Sequence of GAPDH (P46406 whole entry): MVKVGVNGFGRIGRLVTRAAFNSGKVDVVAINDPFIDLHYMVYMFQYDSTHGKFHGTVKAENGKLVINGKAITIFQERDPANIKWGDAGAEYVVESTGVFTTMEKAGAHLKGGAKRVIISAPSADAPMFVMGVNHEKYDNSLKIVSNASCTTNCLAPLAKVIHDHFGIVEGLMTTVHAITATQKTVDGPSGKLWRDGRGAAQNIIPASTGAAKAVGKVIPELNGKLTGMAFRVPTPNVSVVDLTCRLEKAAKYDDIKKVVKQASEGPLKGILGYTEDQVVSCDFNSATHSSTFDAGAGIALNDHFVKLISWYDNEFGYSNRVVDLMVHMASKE
T1 sequence (P46406 whole entry): as above

N[C@@H](CCC(=O)N[C@@H](CSN=O)C(=O)NCC(=O)O)C(=O)O [GSNO, S-nitrosoglutathione]
GAPDH inhibition (in words) (rabbit muscle GAPDH [1]): inhibition of enzyme activity | DTT reversibility of GAPDH inhibition (in words) (rabbit muscle GAPDH [2]): completely DTT reversible | Products, GAPDH tryptic peptide V232–R245 (Cys 244) (GAPDH): Nitrosylated product | Products, C165S AhpC Asp-N peptide D41–G51 (Cys 46) (AhpC C165S): Nitrosylated Product

CC(=O)OC1(N=O)CCCCC1 [compound 1, 1-Nitrosocyclohexyl acetate]
GAPDH enzyme activity after treatment (rabbit muscle GAPDH [2]): 5 % of control | GAPDH enzyme activity restored after DTT incubation (rabbit muscle GAPDH [2]): 12 % of control | Products, GAPDH tryptic peptide I143–K159 (Cys 149, Cys 153) (GAPDH): Internal disulfide; RSSR | Products, GAPDH tryptic peptide V232–R245 (Cys 244) (GAPDH): Sulfinic acid | Product at Cys 281 of GAPDH (peptide G269–K306) (GAPDH): sulfinic acid | Products, C165S AhpC Asp-N peptide D41–G51 (Cys 46) (AhpC C165S): Sulfinic acid | t1/2 of HNO release [3]: 800 min | effect on myocardial contractility (myofilament): enhances myocardial contractility more potently than AS

O=NC1(OC(=O)C(F)(F)F)CCCCC1 [compound 3, 1-Nitrosocyclohexyl trifluoroacetate]
HNO release rate relative to AS [4]: over 1000 times faster | Products, GAPDH tryptic peptide I143–K159 (Cys 149, Cys 153) (GAPDH): Internal disulfide; RSSR | Products, GAPDH tryptic peptide V232–R245 (Cys 244) (GAPDH): Sulfinamide,; also recorded: Sulfinic acid

O=S(=O)(NO)c1ccccc1Br [o-Bromo-Piloty’s Acid]
Products, GAPDH tryptic peptide I143–K159 (Cys 149, Cys 153) (GAPDH): Internal disulfide; RSSR | Products, GAPDH tryptic peptide V232–R245 (Cys 244) (GAPDH): Sulfinamide; also recorded: Sulfinic acid | Products, C165S AhpC Asp-N peptide D41–G51 (Cys 46) (AhpC C165S): Sulfinamide; also recorded: Sulfinic acid

Sodium trioxidinitrate [AS]
GAPDH enzyme activity after treatment (rabbit muscle GAPDH [2]): 23 % of control | GAPDH enzyme activity restored after DTT incubation (rabbit muscle GAPDH [2]): 51 % of control | Products, GAPDH tryptic peptide I143–K159 (Cys 149, Cys 153) (GAPDH): Internal disulfide; RSSR | Products, GAPDH tryptic peptide V232–R245 (Cys 244) (GAPDH; listed as 14N AS): Sulfinamide; also recorded: Sulfinic acid | Product at Cys 281 of GAPDH (peptide G269–K306) (GAPDH): sulfinamide | Products, C165S AhpC Asp-N peptide D41–G51 (Cys 46) (AhpC C165S; listed as 14N AS): Sulfinamide; also recorded: Sulfinic acid | rate constant of decomposition to HNO and nitrite ([3]; pH 7, 37 °C): 0.005 s⁻¹

CC(C)(C)C(=O)OC1(N=O)CCCCC1 [compound 2, 1-nitrosocyclohexyl pivalate]
Products, GAPDH tryptic peptide I143–K159 (Cys 149, Cys 153) (GAPDH): Internal disulfide; RSSR | Products, GAPDH tryptic peptide V232–R245 (Cys 244) (GAPDH): Sulfinic acid | Products, C165S AhpC Asp-N peptide D41–G51 (Cys 46) (AhpC C165S): Sulfinic acid | t1/2 of HNO release [3]: 2268 min | effect on myocardial contractility (myofilament): no effect | effect on STAT3 activation (STAT3): blocks STAT3 activation

Diethylammonium-1- (N,N-diethylamino) diazen-1-ium- 1,2-diolate [DEANO]
GAPDH inhibition (in words) (rabbit muscle GAPDH [1]): inhibition of enzyme activity | Products, GAPDH tryptic peptide V232–R245 (Cys 244) (GAPDH): Nitrosylated product

O=Nc1ccccc1 [Nitrosobenzene, nitrosobenzene]
IC50 (rabbit muscle GAPDH [1]): 230 nM | Products, GAPDH tryptic peptide V232–R245 (Cys 244) (GAPDH): Sulfinic acid | Products, C165S AhpC Asp-N peptide D41–G51 (Cys 46) (AhpC C165S): Sulfinic acid
